Measured values gathered from unrelated publications.
Each line is one published result; the experiments were not run side by side.
MET M1250T: Hepatocyte growth factor receptor (MET, Homo sapiens, UniProt P08581, M1250T)
MET: Hepatocyte growth factor receptor (MET, Homo sapiens, UniProt P08581)
MET Y1235D: Hepatocyte growth factor receptor (MET, Homo sapiens, UniProt P08581, Y1235D)

COc1cnc(Nc2cccc(S(N)(=O)=O)c2)nc1N1CCN(c2ccccc2)C(=O)C1 gave a remaining binding of 98% (MET M1250T; binding; competition with immobilised ligand; 1 µM).
Cc1cnc(Nc2ccc(C(=O)N3CCC(N4CCCC4)CC3)cc2)nc1-c1cc2ccccc2s1 gave a remaining binding of 100% (MET; binding; competition with immobilised ligand; 1 µM).
O=C(O)c1cc(-c2ccc(C3CCNCC3)cc2)c2ccc(-c3ccc(C(F)(F)F)cc3)cc2c1 gave a remaining binding of 100% (MET Y1235D; cell-free assay; competition with immobilised ligand; 1 µM).
The remaining binding of O=C(NCCCN1CCOCC1)c1ccc(Nc2ncc(Cl)c(-c3ccc(Cl)s3)n2)cc1 is reported as 13% (MET M1250T; binding; competition with immobilised ligand; 1 µM).
O=C(Nc1c[nH]nc1C(=O)NC1CCNCC1)c1cc(F)cc(F)c1 has a remaining binding of 100% (MET M1250T; binding; competition with immobilised ligand; 1 µM).
CN(C)c1nccc(-c2cnn3ncccc23)n1 has a remaining binding of 100% (MET M1250T; binding; 1 µM).
The remaining binding of CNC(=O)[C@@H]1CC[C@@H](n2c(-c3ccc4cnccc4c3)nc3ccc(C(=O)NCc4cccc(C(N)=O)c4)cc32)C1 is reported as 98% (MET; binding; competition with immobilised ligand; 1 µM).
With CC(C)CC(=O)N1CCc2nc(-c3ccc(Br)cc3)nc(N(C)Cc3ccccc3)c2C1 the remaining binding was 100% (MET Y1235D; cell-free assay; competition with immobilised ligand; 0.1 µM).
CN1CCN(c2ccc(Nc3nccc(-c4ccccc4)n3)cc2C(F)(F)F)CC1 has a remaining binding of 21% (MET Y1235D; binding; 10 µM).
C[C@H]1CCN(c2nccc(-c3cnn4ncccc34)n2)C1 has a remaining binding of 100% (MET Y1235D; binding; 1 µM).
O=C(c1ccc(Nc2ncc(Cl)c(-c3cc4ccccc4s3)n2)cc1)N1CCC(N2CCCC2)CC1 gave a remaining binding of 82% (MET; binding; competition with immobilised ligand; 1 µM).
With CC1=C(C#N)[C@@H](c2ccc3[nH]nc(C)c3c2)C(C#N)=C(c2ccc(Cl)cc2)N1 the remaining binding was 52.6% (MET Y1235D; cell-free assay; competition with immobilised ligand; 1 µM).
CC(C)(C)c1ccc(-c2nc(CBr)nn2-c2cccc(O)c2)cc1 gave a remaining binding of 83% (MET; cell-free assay; competition with immobilised ligand; 10 µM).
With COc1ncc2cc3ccccc3nc2c1C#N the remaining binding was 80% (MET Y1235D; cell-free assay; competition with immobilised ligand; 5 µM).
CC(=O)N1CCC(c2ccc(C(=O)NC3=NCCN3)cc2C(F)(F)F)CC1 has a remaining binding of 84% (MET M1250T; cell-free assay; competition with immobilised ligand; 1 µM).
CN(CCCC(F)(F)F)c1nccc(-c2cnn3ncccc23)n1 has a remaining binding of 100% (MET; binding; 1 µM).
With O=C(N[C@H]1CCCCC/C=C\C2C[C@@]2(C(=O)O)NC(=O)[C@@H]2C[C@@H](Oc3ccncc3)CN2C1=O)OC1CCCC1 (some centres unmarked) the remaining binding was 92% (MET M1250T; cell-free assay; competition with immobilised ligand; 1 µM).
The remaining binding of CC1CCCN1c1nccc(-c2cnn3ncccc23)n1 (centres unmarked) is reported as 96% (MET; binding; 1 µM).
With c1cncc(-c2cccc(Nc3nccc(NC4CCCCC4)n3)c2)c1 the remaining binding was 29% (MET M1250T; binding; competition with immobilised ligand; 10 µM).
For C[C@H](NC(=O)c1cnc2n1[C@](C)(Cc1ccc(C#N)cc1)C(=O)N2c1cc(Cl)c(F)c(Cl)c1)C(=O)NC1(c2ccccn2)CC1, the remaining binding was 100% (MET; cell-free assay; competition with immobilised ligand; 1 µM).
The remaining binding of N[C@@H]1CCN(c2nccc(-c3cnn4ncccc34)n2)C1 is reported as 60% (MET; binding; 1 µM).
Cc1c[nH]c2nccc(Oc3c(F)cc(Nc4cc(Cl)nc(N)n4)cc3F)c12 gave a remaining binding of 83% (MET; cell-free assay; competition with immobilised ligand; 0.1 µM).
c1cnn2ncc(-c3ccnc(N4CCC45COC5)n3)c2c1 gave a remaining binding of 80% (MET Y1235D; binding; 1 µM).
